Screening data from PubChem BioAssay.
M4 ag: human M4 muscarinic receptor agonists, primary screen, CHO-K1 cells, Fluo-8 calcium fluorescence; Muscarinic acetylcholine receptor M4 (Homo sapiens), P08173; CHO-K1 hM4/Gqi5; vehicle 0%, full acetylcholine response 100%; activation, % at 3 µM; hit rate 0.14% among 360,000; AID 624127, 2012;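 active = activation above the run mean over all test wells plus 3 SD, cut at about 32% in these data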;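 also: peak over basal fluorescence ratio per well then scaled between controls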
Target sequence (P08173 whole entry, looked up): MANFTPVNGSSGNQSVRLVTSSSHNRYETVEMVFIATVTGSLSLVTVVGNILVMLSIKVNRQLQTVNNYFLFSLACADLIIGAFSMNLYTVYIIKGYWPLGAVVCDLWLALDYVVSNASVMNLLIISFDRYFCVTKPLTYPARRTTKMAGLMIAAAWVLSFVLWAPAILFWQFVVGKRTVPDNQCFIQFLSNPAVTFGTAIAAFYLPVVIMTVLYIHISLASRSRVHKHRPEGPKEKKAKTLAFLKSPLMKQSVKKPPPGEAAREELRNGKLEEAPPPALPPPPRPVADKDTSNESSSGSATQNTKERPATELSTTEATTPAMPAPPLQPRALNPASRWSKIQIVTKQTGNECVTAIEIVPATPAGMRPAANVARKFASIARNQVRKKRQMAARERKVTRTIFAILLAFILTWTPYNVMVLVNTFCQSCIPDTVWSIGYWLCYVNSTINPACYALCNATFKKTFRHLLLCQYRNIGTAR
CHRM5 PAM: human M5 muscarinic receptor positive allosteric modulators, primary screen, CHO-K1 cells, Fluo-8 calcium fluorescence | Muscarinic acetylcholine receptor M5 (Homo sapiens), P08912 | CHO-K1 hM5, ACh EC20 PAM; 0% = ACh EC20, 100% = ACh EC100 | activation, % at 3 µM | hit rate 0.3% among 360,000 | AID 624038, 2012;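 active = activation above the run cutoff, the mean activation of all test compounds plus 3 SD, cut at about 18% in these data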
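Replicates: One well per compound, no replicates | System: Human M5 receptor in CHO-K1 cells | Benchmarks: Low control EC20 acetylcholine (0%), high control EC100 acetylcholine (100%) | Probe or stimulus: Acetylcholine, EC20 level | Times: Fluo-8 loading 80 min at 37 °C plus 30 min room temperature | Signal: Intracellular calcium via Fluo-8 fluorescence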
CHRM5 antagonist: human M5 muscarinic receptor antagonists, primary screen, CHO cells, Fluo-8 calcium fluorescence; inhibition, % at 3 µM; CHO-hM5 cells, ACh EC80; hit rate 0.59% among 360,000; Muscarinic acetylcholine receptor M5 (Homo sapiens), P08912; AID 624040, 2012;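 active = inhibition above a per-plate cutoff, the mean of that plate's test compounds plus 3 SD, cut at about 27% in these data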
M4 antag: human M4 muscarinic receptor antagonists, primary screen, CHO cells, Fluo-8 calcium fluorescence | CHO-hM4 cells, ACh EC80 | Muscarinic acetylcholine receptor M4 (Homo sapiens), P08173 | inhibition, % at 3 µM | hit rate 0.73% among 360,000;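 active = inhibition above its plate's cutoff, the mean inhibition of sample wells plus 3 SD, cut at about 27% in these data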
M4 PAM: human M4 muscarinic receptor positive allosteric modulators, primary screen, CHO-K1 cells, Fluo-8 calcium fluorescence | CHO-K1 hM4/Gqi5, ACh EC20; 0% = ACh EC20, 100% = maximal ACh | hit rate 0.4% among 360,000 | AID 624126, 2012 | activation, % at 3 µM;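 active = activation above its plate's cutoff, the mean activation of sample wells plus 3 SD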
CHRM5 agonist: human M5 muscarinic receptor agonists, primary screen, CHO-K1 cells, Fluo-8 calcium fluorescence; hit rate 0.19% among 360,000; AID 624037, 2012; CHO-K1 hM5 cells; 0% DMSO wells, 100% maximal acetylcholine response; Muscarinic acetylcholine receptor M5 (Homo sapiens), P08912; activation, % at 3 µM;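 active = activation above the run's mean over test compounds plus 3 SD, cut at about 23% in these data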;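 also: signal is peak over basal fluorescence ratio across the kinetic read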
Numbers stand for hits; – = inactive; ! = not confirmed by another sample. A selection: hits, their analogues and other compounds. The true share with any hit is near 1.8%.

SMILES	M4 ag	CHRM5 PAM	CHRM5 antagonist	M4 antag	M4 PAM	CHRM5 agonist
CCC(C(=O)NC(C)(C)C)N(Cc1ccc(OC)cc1)C(=O)c1snc(C(N)=O)c1N (stereo not given)	–	–	–	–	–	–
COc1ccc(C(=O)Nc2cccnc2)cc1S(=O)(=O)N1CCOCC1	–	20	–	–	–	–
CCOc1ccc(OCC(=O)N2CCOCC2)cc1	–	–	–	–	–	–
COc1cc(-c2noc(C3CCCN(C(=O)c4ccccc4)C3)n2)cc(OC)c1OC (stereo not given)	–	–	–	–	13.6	–
O=C(NCc1ccc(F)c(F)c1)c1cccc2c(-c3cccnc3)coc12	–	–	–	–	–	–
COc1cccc(C(N)c2nc(-c3csc4ccccc34)cs2)c1 (stereo not given)	–	–	–	–	–	–
Cc1nc2c(o1)CCc1ccccc1C2N1CCN(C)CC1 (stereo not given)	–	–	98.5	98.4	–	–
C=CCN(c1ccccc1OC)S(=O)(=O)c1cccc(C(=O)NCc2cccs2)c1	–	–	–	–	–	–
Cc1cccc(C)c1NC(=O)C(c1ccnc2ccccc12)n1c(=O)c(-c2ccccc2)nc2ccccc21 (stereo not given)	–	–	–	–	–	–
CCCCNC(=O)N(C)c1nncnc1C(=O)NC	–	26	–	–	–	–
O=C(CSc1nn(-c2ccccc2)c(=S)s1)Nn1cnnc1	–	–	–	–	–	–
O=C(C1CCN(S(=O)(=O)c2cnc[nH]2)CC1)N1CCN(c2ccc([N+](=O)[O-])cc2)CC1	–	–	–	–	14	–
CC(C)Oc1cccc(-c2cc(C(=O)N3CCN(c4ncccn4)CC3)c3ccccc3n2)c1	–	–	–	33.7	–	–
COC(=O)c1cccc(NC(=O)CSc2nnc(C)o2)c1	–	–	–	–	–	–
COCCN(CC(=O)NC1CCCCC1)C(=O)/C=C/C(=O)c1ccc(OC)cc1O	–	–	–	–	–	–
CN(C)S(=O)(=O)c1cc(NC(=O)c2cc(=O)c3ccccc3o2)ccc1Cl	–	–	–	–	–	–
CSc1ccccc1CNc1nc(NCC2CC2)nc2ccsc12	–	–	30.3	–	–	–
C[C@@H](NC(=O)c1nc[nH]c1C(=O)OCc1ccccc1)c1ccccc1	–	–	–	–	–	–
O=C1CSC(=S)N1Nc1ccccc1	–	–	–	–	–	26
O=C1C2C3C=CC(CO)(O3)C2C(=O)N1c1ccccc1-c1ccccc1 (stereo not given)	–	–	–	27	–	–
O=C(O)c1cccc(NC(=O)c2ccccc2)c1	–	–	–	–	–	–
O=C(NC(NC(=S)Nc1ccccc1)C(Cl)(Cl)Cl)c1cccc(Cl)c1 (stereo not given)	–	–	44	–	–	–
CC(=O)Nc1ccc(S(=O)(=O)N2CCC(NC(=O)C(Cc3cccn3C)NC(C)=O)CC2)cc1 (stereo not given)	–	28	–	–	–	–
CCCc1nc2n[nH]c(N)c2c2c1CCCC2	–	–	–	–	26	–
O=[N+]([O-])c1ccc(NC(=S)NCCc2ccc(Cl)cc2)cc1	–	–	27	–	–	–
SMILES	M4 ag	CHRM5 PAM	CHRM5 antagonist	M4 antag	M4 PAM	CHRM5 agonist
CCOc1cccc(-c2c(C(=O)N/N=C/c3ccncc3)nnn2-c2nonc2N)c1	–	–	–	–	–	–
Cc1ccc(C)c(Nc2nc3ccc(C)cc3n3cnnc23)c1	–	–	–	–	–	–
COc1cc(/C=C2\COC/C(=C\c3ccc(O)c(OC)c3)C2=O)ccc1O	–	–	–	–	–	–
O=C(OCCN1C(=O)c2cccc3c(N4CCOCC4)ccc(c23)C1=O)c1ccccc1Cl	–	–	45	40	–	–
O=C(CS(=O)(=O)c1ccccc1)Nc1ccccn1	–	–	–	–	–	–
CCN(CC(=O)NC1CCS(=O)(=O)C1)c1ccc([N+](=O)[O-])cc1C#N (stereo not given)	–	–	–	–	–	–
COc1cccc(CN(C)C(=O)COc2cccc3c2OC(C)(C)C3)c1OC	–	–	–	–	22	–
Cc1ccc(N2C(=O)CCSC23C(=O)Nc2ccccc23)cc1 (stereo not given)	–	–	–	27	–	–
CN1CCN(C(=O)/C=C/c2cn(-c3ccccc3)nc2-c2ccc3c(c2)OCCO3)CC1	–	19	–	–	–	–
CCN1/C(=C\C(=S)Nc2ccccc2)Sc2ccccc21	–	–	–	–	–	–
CCn1nnnc1SCC(=O)Nc1ccc(OCc2ccccc2)cc1	–	34	–	–	27	–
COc1ccc(NC(=O)C2(N(C(=O)Cn3nnnc3N)c3ccc(OC)cc3)CCCCC2)cc1	–	–	–	–	–	–
CN1CCc2nc3ccc(Cl)cc3c(-c3ccccc3Cl)c2C1	–	–	66	70	–	–
CCNc1nc(NC(C)C)nc(NS(=O)(=O)c2ccc(N)cc2)n1	–	–	–	–	29.8	–
Cc1cc(C(=O)CN2C(=O)NC(C)(c3ccc(F)c(F)c3)C2=O)c(C)n1C1CC1 (stereo not given)	–	–	–	–	–	–
Clc1cccc(C2CCN(Cc3nc(COc4ccccc4)no3)C2)c1 (stereo not given)	–	–	–	–	–	–
O=C(c1cccc(Cl)c1)C1CCCN(Cc2ccc(N3CCNC3=O)cc2)C1 (stereo not given)	–	–	–	28.9	–	–
COc1ccc(CN(C)C(=O)C2CSC3(C)CCC(=O)N23)c(OC)c1 (stereo not given)	–	–	–	–	–	–
CC(=NNc1nc2ccccc2s1)c1ncccn1	–	–	–	48	–	–
COc1ccccc1NC(=O)COC(=O)/C=C/c1ccc(OC)c(OC)c1	–	–	–	–	–	–
Cc1cc(C(=O)CSc2nnc(-c3ccccc3)n2-c2ccccc2)c(C)n1-c1ncn[nH]1	–	–	–	–	26	–
NC(Cc1ccc(Cl)cc1)c1csc(NC(=O)Nc2ccccc2)n1 (stereo not given)	–	–	–	27	–	–
COc1ccc(OC)c(NC(=O)c2sc3ncnc(N4CCN(c5ccccn5)CC4)c3c2C)c1	–	–	–	–	19	–
